From ChEMBL document CHEMBL1155859, “Synthesis of hydantoin analogues of (2S,3R,4S)-4-hydroxyisoleucine with insulinotropic properties” (Bioorg Med Chem Lett, 2008)
Active and inactive are the calls of the source. The calls are words filed in the database; no cut-off is given here.

Assays:
[1] = Increase in insulin secretion in Sprague-Dawley rat pancreas assessed per Langerhans islet; format: functional
In short: (§1)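 Islets from male Sprague-Dawley rats (360–390 g) are digested with collagenase XI (2.5 mg/ml, HBSS, 35 min, 37 °C), purified on a Histopaque gradient and handpicked. They are pre-incubated 60 min at 37 °C, 5% CO2, in KRB with 8.3 mM glucose. Medium insulin is measured by ELISA in pg/islet/h (n = 6–12) against untreated basal.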

[2] = Increase in insulin secretion in Sprague-Dawley rat pancreatic Langerhans islets at 25 uM; format: functional; in short: as §1
[3] = Increase in insulin secretion in Sprague-Dawley rat pancreatic Langerhans islets at 200 uM; format: functional; in short: as §1
[4] = Increase in insulin secretion in Sprague-Dawley rat pancreas at 75 uM assessed per Langerhans islet; format: functional; in short: as §1
[5] = species on record: Rattus norvegicus; test: Increase in insulin secretion in Sprague-Dawley rat pancreatic Langerhans islets below 25 uM; format: functional; in short: as §1
[6] = Lactone formation at pH 1 after 1 hr; conditions: buffer, pH 1, 1 h
[7] = Lactone formation at pH 1 after 4 hrs; conditions: buffer, pH 1, 4 h

Lactone formation [6] [%]	Lactone formation [7] [%]	Structure (SMILES)	Activity [1] [pg/h]	Activity [2] [%]	Activity [3] [%]	Activity [4] [pg/h]	Activity [5]
–	–	C[C@@H]([C@H](C)O)[C@H]1NC(=O)NC1=O	100	120	–	–	–
–	–	C[C@@H]([C@H](C)O)[C@@H]1NC(=O)NC1=O	100	–	–	–	–
–	–	CCOc1cc(CC(=O)N[C@@H](CC(C)C)c2ccccc2N2CCCCC2)ccc1C(=O)O [REPAGLINIDE]	100	–	100	–	–
10	32	C[C@@H]([C@H](C)O)[C@H](N)C(=O)O	45	–	–	100	inactive
